Data: ChEMBL document CHEMBL3286111, “Tryptophan hydroxylase 1 (Tph-1)-targeted bone anabolic agents for osteoporosis” (J Med Chem, 2014)

tested on: not listed separately; test: Cytotoxicity against rat RBL2H3 cells by MTT assay; type: cell-based; set-up: concentration or dose not given beside the values; details: rbl-2h3
Procedure, shortened: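 RBL2H3 cells (α-MEM) or PC12 cells (D-MEM), both with 10% FBS, treated at a single dose in 0.1% DMSO; 0.1% DMSO control; 37 °C, 5% CO2. MTT (5 mg/mL) added 4 h before the end, then SDS/DMF lysis buffer (pH 7.2) for 6 h; absorbance read at 570 nm. Cytotoxicity % calculated from background-corrected OD versus control.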

SMILES | Activity [%]
C[C@H]1[C@H](C)CC[C@]2(C(=O)O)CC[C@]3(C)C(=CC[C@@H]4[C@@]5(C)Cc6nc7ccccc7nc6C(C)(C)[C@@H]5CC[C@]43C)[C@H]12 | 3.5
COC(=O)C(Cc1ccccc1)NC(=O)[C@]12CC[C@@H](C)[C@H](C)[C@H]1C1=CC[C@@H]3[C@@]4(C)Cc5cnoc5C(C)(C)[C@@H]4CC[C@@]3(C)[C@]1(C)CC2 (stereo not given in full) | 0.8
C[C@H]1[C@H](C)CC[C@]2(C(=O)O)CC[C@]3(C)C(=CC[C@@H]4[C@@]5(C)Cc6c([nH]c7ccc(Cl)cc67)C(C)(C)[C@@H]5CC[C@]43C)[C@H]12 | 2.9
COC(=O)C(CC(C)C)NC(=O)[C@]12CC[C@@H](C)[C@H](C)[C@H]1C1=CC[C@@H]3[C@@]4(C)Cc5c([nH]c6ccc(Br)cc56)C(C)(C)[C@@H]4CC[C@@]3(C)[C@]1(C)CC2 (stereo not given in full) | 3
C[C@H]1[C@H](C)CC[C@]2(C(=O)O)CC[C@]3(C)C(=CC[C@@H]4[C@@]5(C)Cc6cncnc6C(C)(C)[C@@H]5CC[C@]43C)[C@H]12 | 4.3
COC(=O)C(CC(C)C)NC(=O)[C@]12CC[C@@H](C)[C@H](C)[C@H]1C1=CC[C@@H]3[C@@]4(C)Cc5cncnc5C(C)(C)[C@@H]4CC[C@@]3(C)[C@]1(C)CC2 (stereo not given in full) | 10.3
C[C@H]1[C@H](C)CC[C@]2(C(=O)O)CC[C@]3(C)C(=CC[C@@H]4[C@@]5(C)Cc6nc7cc(Cl)c(Cl)cc7nc6C(C)(C)[C@@H]5CC[C@]43C)[C@H]12 | 2.2
COC(=O)C(Cc1ccccc1)NC(=O)[C@]12CC[C@@H](C)[C@H](C)[C@H]1C1=CC[C@@H]3[C@@]4(C)CC[C@H](OC(C)=O)C(C)(C)[C@@H]4CC[C@@]3(C)[C@]1(C)CC2 (stereo not given in full) | 12.4
CCOC(=O)CNC(=O)[C@]12CC[C@@H](C)[C@H](C)[C@H]1C1=CC[C@@H]3[C@@]4(C)Cc5c([nH]c6ccc(Cl)cc56)C(C)(C)[C@@H]4CC[C@@]3(C)[C@]1(C)CC2 | 14.7
COC(=O)C(CC(C)C)NC(=O)[C@]12CC[C@@H](C)[C@H](C)[C@H]1C1=CC[C@@H]3[C@@]4(C)Cc5cnn(-c6ccc(F)cc6)c5C(C)(C)[C@@H]4CC[C@@]3(C)[C@]1(C)CC2 (stereo not given in full) | 1
COC(=O)C(Cc1ccccc1)NC(=O)[C@]12CC[C@@H](C)[C@H](C)[C@H]1C1=CC[C@@H]3[C@@]4(C)Cc5cncnc5C(C)(C)[C@@H]4CC[C@@]3(C)[C@]1(C)CC2 (stereo not given in full) | 2.6
CCOC(=O)CNC(=O)[C@]12CC[C@@H](C)[C@H](C)[C@H]1C1=CC[C@@H]3[C@@]4(C)CC[C@H](OC(C)=O)C(C)(C)[C@@H]4CC[C@@]3(C)[C@]1(C)CC2 | 1.6
C[C@H]1[C@H](C)CC[C@]2(C(=O)NCCC3CCN(Cc4ccccc4)CC3)CC[C@]3(C)C(=CC[C@@H]4[C@@]5(C)Cc6nc7ccccc7nc6C(C)(C)[C@@H]5CC[C@]43C)[C@H]12 | 59.5
COC(=O)C(Cc1ccccc1)NC(=O)[C@]12CC[C@@H](C)[C@H](C)[C@H]1C1=CC[C@@H]3[C@@]4(C)CCC(=O)C(C)(C)[C@@H]4CC[C@@]3(C)[C@]1(C)CC2 (stereo not given in full) | 1.1
COC(=O)C(CC(C)C)NC(=O)[C@]12CC[C@@H](C)[C@H](C)[C@H]1C1=CC[C@@H]3[C@@]4(C)Cc5c([nH]c6ccc(Cl)cc56)C(C)(C)[C@@H]4CC[C@@]3(C)[C@]1(C)CC2 (stereo not given in full) | 15
CCOC(=O)CNC(=O)[C@]12CC[C@@H](C)[C@H](C)[C@H]1C1=CC[C@@H]3[C@@]4(C)Cc5cn[nH]c5C(C)(C)[C@@H]4CC[C@@]3(C)[C@]1(C)CC2 | 0.4
COC(=O)C(CC(C)C)NC(=O)[C@]12CC[C@@H](C)[C@H](C)[C@H]1C1=CC[C@@H]3[C@@]4(C)C=C(C#N)C(=O)C(C)(C)[C@@H]4CC[C@@]3(C)[C@]1(C)CC2 (stereo not given in full) | 58.1

SMILES | Activity [%]
COC(=O)C(CC(C)C)NC(=O)[C@]12CC[C@@H](C)[C@H](C)[C@H]1C1=CC[C@@H]3[C@@]4(C)Cc5cnn(-c6ccccc6)c5C(C)(C)[C@@H]4CC[C@@]3(C)[C@]1(C)CC2 (stereo not given in full) | 1.8
COC(=O)C(CC(C)C)NC(=O)[C@]12CC[C@@H](C)[C@H](C)[C@H]1C1=CC[C@@H]3[C@@]4(C)Cc5nc6cc(Cl)c(Cl)cc6nc5C(C)(C)[C@@H]4CC[C@@]3(C)[C@]1(C)CC2 (stereo not given in full) | 0.7
COC(=O)C(CC(C)C)NC(=O)[C@]12CC[C@@H](C)[C@H](C)[C@H]1C1=CC[C@@H]3[C@@]4(C)CC[C@H](OC(C)=O)C(C)(C)[C@@H]4CC[C@@]3(C)[C@]1(C)CC2 (stereo not given in full) | 6.6
CCOC(=O)CNC(=O)[C@]12CC[C@@H](C)[C@H](C)[C@H]1C1=CC[C@@H]3[C@@]4(C)Cc5cnoc5C(C)(C)[C@@H]4CC[C@@]3(C)[C@]1(C)CC2 | 11.1
COC(=O)C(CC(C)C)NC(=O)[C@]12CC[C@@H](C)[C@H](C)[C@H]1C1=CC[C@@H]3[C@@]4(C)Cc5cn[nH]c5C(C)(C)[C@@H]4CC[C@@]3(C)[C@]1(C)CC2 (stereo not given in full) | 0.9
C[C@H]1[C@H](C)CC[C@]2(C(=O)O)CC[C@]3(C)C(=CC[C@@H]4[C@@]5(C)CC[C@H](O)C(C)(C)[C@@H]5CC[C@]43C)[C@H]12 [URSOLIC ACID] | 10
CCOC(=O)CNC(=O)[C@]12CC[C@@H](C)[C@H](C)[C@H]1C1=CC[C@@H]3[C@@]4(C)Cc5cncnc5C(C)(C)[C@@H]4CC[C@@]3(C)[C@]1(C)CC2 | 1.9
COC(=O)C(Cc1ccccc1)NC(=O)[C@]12CC[C@@H](C)[C@H](C)[C@H]1C1=CC[C@@H]3[C@@]4(C)Cc5nc6ccccc6nc5C(C)(C)[C@@H]4CC[C@@]3(C)[C@]1(C)CC2 (stereo not given in full) | 12.4
CCOC(=O)CNC(=O)[C@]12CC[C@@H](C)[C@H](C)[C@H]1C1=CC[C@@H]3[C@@]4(C)CCC(=O)C(C)(C)[C@@H]4CC[C@@]3(C)[C@]1(C)CC2 | 1.7
C[C@H]1[C@H](C)CC[C@]2(C(=O)O)CC[C@]3(C)C(=CC[C@@H]4[C@@]5(C)Cc6cnoc6C(C)(C)[C@@H]5CC[C@]43C)[C@H]12 | 2.1
COC(=O)C(Cc1ccccc1)NC(=O)[C@]12CC[C@@H](C)[C@H](C)[C@H]1C1=CC[C@@H]3[C@@]4(C)Cc5c([nH]c6ccc(Cl)cc56)C(C)(C)[C@@H]4CC[C@@]3(C)[C@]1(C)CC2 (stereo not given in full) | 1.6
CCOC(=O)CNC(=O)[C@]12CC[C@@H](C)[C@H](C)[C@H]1C1=CC[C@@H]3[C@@]4(C)Cc5nc6cc(Cl)c(Cl)cc6nc5C(C)(C)[C@@H]4CC[C@@]3(C)[C@]1(C)CC2 | 2
C[C@H]1[C@H](C)CC[C@]2(C(=O)O)CC[C@]3(C)C(=CC[C@@H]4[C@@]5(C)Cc6cnn(-c7ccc(F)cc7)c6C(C)(C)[C@@H]5CC[C@]43C)[C@H]12 | 1.5
CCOC(=O)CNC(=O)[C@]12CC[C@@H](C)[C@H](C)[C@H]1C1=CC[C@@H]3[C@@]4(C)C=C(C#N)C(=O)C(C)(C)[C@@H]4CC[C@@]3(C)[C@]1(C)CC2 | 50.1
C[C@H]1[C@H](C)CC[C@]2(C(=O)NCCN3CCCCC3)CC[C@]3(C)C(=CC[C@@H]4[C@@]5(C)Cc6nc7ccccc7nc6C(C)(C)[C@@H]5CC[C@]43C)[C@H]12 | 52.1
C[C@H]1[C@H](C)CC[C@]2(C(=O)O)CC[C@]3(C)C(=CC[C@@H]4[C@@]5(C)Cc6cnn(-c7ccccc7)c6C(C)(C)[C@@H]5CC[C@]43C)[C@H]12 | 2.4
COC(=O)C(Cc1ccccc1)NC(=O)[C@]12CC[C@@H](C)[C@H](C)[C@H]1C1=CC[C@@H]3[C@@]4(C)Cc5cnn(-c6ccc(F)cc6)c5C(C)(C)[C@@H]4CC[C@@]3(C)[C@]1(C)CC2 (stereo not given in full) | 2

molecular target: T1, Tryptophan 5-hydroxylase 1 (Rattus norvegicus, UniProt P09810); details: not given
T1 sequence (P09810 whole entry): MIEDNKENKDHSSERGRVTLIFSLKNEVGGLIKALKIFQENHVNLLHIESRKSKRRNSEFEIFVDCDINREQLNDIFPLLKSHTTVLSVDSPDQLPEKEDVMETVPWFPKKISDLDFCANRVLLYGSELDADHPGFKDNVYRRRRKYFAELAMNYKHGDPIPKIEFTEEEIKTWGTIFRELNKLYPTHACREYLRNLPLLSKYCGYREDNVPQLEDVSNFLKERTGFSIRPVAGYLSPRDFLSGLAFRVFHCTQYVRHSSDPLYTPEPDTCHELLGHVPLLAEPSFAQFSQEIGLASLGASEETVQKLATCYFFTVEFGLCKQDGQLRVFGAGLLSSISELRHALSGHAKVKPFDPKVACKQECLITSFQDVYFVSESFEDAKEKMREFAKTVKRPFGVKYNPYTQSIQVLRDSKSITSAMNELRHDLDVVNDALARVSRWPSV

SMILES | IC50 [µM]
Nc1nc(OC(c2ccc(-c3cccc(F)c3)cc2)C(F)(F)F)cc(-c2ccc(C[C@H](N)C(=O)O)cc2)n1 (stereo not given in full) | 0.4
